Activity and growth data for 14 compounds are collected here from ChEMBL document CHEMBL1817664, “Modulation of cell differentiation, proliferation, and tumor growth by dihydrobenzyloxopyrimidine non-nucleoside reverse transcriptase inhibitors” (2011).

The source made the active and inactive calls. The rule behind the calls is not given here.

The test system of test [1] is A-375. Kind of test: Antitumor activity against human A375 cells xenografted in athymic nude Harlan mouse assessed as reduced tumor growth at 20 mg/kg, ip administered daily 5 days pre week measured every other day. In general terms: Xenograft models place foreign cells or tissue in a host animal.
Test [2] deals with A-375. Kind of test: Antiproliferative activity against human A375 cells assessed as morphological changes at 5 to 10 uM after 96 hrs by phase contrast microscopy. The format is functional, cell-based. The procedure, abridged: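 A375 cultures in DMEM/10% FCS exposed to 5, 7.5 or 10 μM drug in DMSO; DMSO-only controls. Dendritic-like extensions scored under phase-contrast or bright-field microscopy.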

For test [3], the system named is A-375. Kind of test: Induction of apoptosis in human A375 cells after 96 hrs by propidium iodide staining-based FACS analysis. It is filed as functional, cell-based. The procedure, abridged: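 A375 cells seeded at low (100 000) or high (300 000) density per 25 cm2 flask and cultured 96 h with 20 μM compound. Harvested for biparametric FACS: DNA content by PI uptake (linear) against side scatter (log); at least 10 000 cells per sample. Apoptotic fraction given as mean and SD of three experiments.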

For test [4], the system named is A-375. Kind of test: Antiproliferative activity against human A375 cells after 96 hrs by trypan blue assay. The format is functional, cell-based. The procedure, abridged: (§1)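 A375 melanoma cells grown in DMEM with 10% FCS at 37 °C, 5% CO2; compounds added in DMSO after 56 h (DMSO 0.005% final for controls). Medium with drug renewed every 48 h. After 96 h, cells harvested and Coulter-counted, with trypan blue exclusion for viability. Counts given as % of DMSO controls; data pooled from three experiments.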

The test system of test [5] is A-375. Kind of test: Induction of apoptosis in human A375 cells assessed as necrotic cells at 25 uM after 96 hrs by propidium iodide staining-based FACS analysis. It is filed as functional, cell-based. A general note: A flow cytometer gives signals particle by particle.
Test [6] concerns A-375. Kind of test: Antiproliferative activity against human A375 cells assessed as cell growth at 25 uM after 96 hrs by trypan blue assay. It is filed as functional. The settings on record: A-375, 96 h, read-out: Activity. The procedure, abridged: as §1
The test system of test [7] is A-375. Kind of test: Induction of human A375 cell differentiation assessed as formation of vimentin intermediate filament at 20 uM after 96 hrs by immunofluorescence analysis. It is filed as functional, cell-based. The procedure, abridged: (§2)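 A375 cells cultured 96 h with drug, then fixed in 4% paraformaldehyde for 10 min and permeabilized in 0.2% Triton X-100/PBS for 5 min. Immunostained for tubulin and vimentin, nuclei counterstained with DAPI.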

Test [8] has as its system A-375. Kind of test: Induction of apoptosis in human A375 cells seeded as high density at 20 uM after 96 hrs by propidium iodide staining-based FACS analysis.
For test [9], the system named is A-375. Kind of test: Induction of human A375 cell differentiation assessed as microtubule reorganization at 20 uM after 96 hrs by immunofluorescence analysis. The format is functional, cell-based. The procedure, abridged:
as §2

For test [10], the system named is A-375. Kind of test: Induction of apoptosis in human A375 cells seeded as low density at 20 uM after 96 hrs by propidium iodide staining-based FACS analysis.
In test [11] the test system is A-375. Kind of test: Antiproliferative activity against human A375 cells at 350 uM after 96 hrs by trypan blue assay. The format is functional. A digest of the protocol:
(§3)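 A375 melanoma cells were grown in DMEM with 10% FCS, 2 mM L-glutamine and penicillin/streptomycin at 37 °C in 5% CO2, and plated at (20–50) × 10^3 cells per 35 mm plate. Once adherent (56 h), compound in DMSO was added (DMSO 0.005% final), with fresh drug medium every 48 h. After 96 h, viable cells were counted twice by Coulter counter, with trypan blue exclusion. Results are % of DMSO control, pooled from three experiments.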

The subject of test [12] is A-375. Kind of test: Antiproliferative activity against human A375 cells assessed as cell growth at 350 uM after 96 hrs by trypan blue assay. It is filed as functional. The settings on record: A-375, 96 h, read-out: Activity. The procedure, abridged:
as §3

The subject of test [13] is A-375. Kind of test: Induction of morphological differentiation in human A375 cells assessed as dentritic-like extension at 5 to 10 uM after 96 hrs by phase contrast microscopy.
The test system of test [14] is A-375. Kind of test: Antiproliferative activity against human A375 cells at 20 uM after 96 hrs by trypan blue assay. The format is functional. A digest of the protocol: (§4)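 A375 cells plated at (20-50) × 10^3 per 35 mm dish in DMEM/10% FCS. Drug in DMSO added, renewed every 48 h; DMSO alone for controls. After 48 or 96 h, viable cells counted twice per sample by Coulter counter, with trypan blue check. Cells at time t divided by cells seeded, relative to DMSO control as 100%. Mean and SD: four experiments for dose series (5, 10, 20 μM, 96 h), three for time course (5 or 10 μM).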

Test [15] has as its system A-375. Kind of test: Antiproliferative activity against human A375 cells at 5 to 10 uM by trypan blue assay. It is filed as functional, cell-based. The settings on record: TDE = time-dependent effect. A digest of the protocol:
as §4

Test [16] has as its system A-375. Kind of test: Antiproliferative activity against human A375 cells assessed as cell growth at 15 uM after 96 hrs by trypan blue assay. It is filed as functional. The note with it: A-375, 96 h, read-out: Activity. The procedure, abridged:
as §1

Turning to `CCC(C)Sc1nc(C(CC)c2c(F)cccc2F)c(C)c(=O)[nH]1` (mixture of isomers), the outcome in the test on A-375 [1], in the test on A-375 [2] and in the test on A-375 [5] was Active. In addition, the Activity entry in the test on A-375 [3] and with A-375 [4] was “Dose-dependent effect” each time. Besides, the growth at 25 µM in the test with A-375 [6] was found to be 5%.
On to `CCC(c1nc(S)[nH]c(=O)c1C)c1c(F)cccc1F` (stereo not drawn), for which the growth at 25 µM in the test with A-375 [6] was 76%.
Regarding `Cc1ccnc2c1NC(=O)c1cccnc1N2C1CC1` [NEVIRAPINE], the outcome in the test on A-375 [7] and with A-375 [9] was Active. Further, the outcome in the test with A-375 [8] and in the test on A-375 [10] was inactive. Further, the Activity in the test with A-375 [11] amounted to 50%. In the test on A-375 [12], the growth at 350 µM stood at 35%.
Consider `CCC(C)Sc1nc([C@@H](CC)c2c(F)cccc2F)c(C)c(=O)[nH]1` (stereo partly drawn), for which the outcome in the test on A-375 [7], with A-375 [8], with A-375 [9] and with A-375 [13] was Active. In addition, in the test on A-375 [10], the result was inactive. In addition, the Activity in the test on A-375 [14] is 70%; in the test with A-375 [15], “tde”.
As for `CCC(c1nc(SC(C)C)[nH]c(=O)c1C)c1c(F)cccc1F` (stereo not drawn), the growth at 25 µM in the test on A-375 [6] was 12%.
For `CCC(c1nc(SC2CCCC2)[nH]c(=O)c1C)c1c(F)cccc1F` (stereo not drawn), the growth at 25 µM in the test with A-375 [6] is 5%.
With `CCC(c1cc(O)nc(SC(C)C)n1)c1c(F)cccc1F` (stereo not drawn), the growth at 25 µM in the test with A-375 [6] came out at 19%.
Turning to `O=C1Nc2ccc(Cl)cc2[C@@](C#CC2CC2)(C(F)(F)F)O1` [EFAVIRENZ], the outcome with A-375 [1] was Active. Further, the growth at 15 µM in the test with A-375 [16] amounted to 51%.
Take `CCC(C)Sc1nc(C(CC)c2c(F)cccc2F)cc(=O)[nH]1` (stereo not drawn): in the test with A-375 [6], the growth at 25 µM was determined as 13%.
On to `CCC(c1cc(O)nc(SC2CCCC2)n1)c1c(F)cccc1F` (stereo not drawn), for which, in the test on A-375 [6], the growth at 25 µM was found to be 22%.
On to `CCC(c1cc(=O)[nH]c(S)n1)c1c(F)cccc1F` (stereo not drawn), for which the growth at 25 µM in the test on A-375 [6] is 100%.
Regarding `CCC(c1cc(=O)[nH]c(SC)n1)c1c(F)cccc1F` (stereo not drawn), in the test on A-375 [6], the growth at 25 µM was 13%.
As to `CCC(C)Sc1nc([C@H](CC)c2c(F)cccc2F)c(C)c(=O)[nH]1` (stereo partly drawn), the outcome in the test with A-375 [1], in the test on A-375 [7], in the test on A-375 [8], in the test on A-375 [9] and in the test with A-375 [13] was Active. In addition, the result with A-375 [10] was inactive. Further, the results for the Activity with A-375 [14] and in the test with A-375 [15] were 70% and “tde”, respectively.
`CCC(c1nc(SC)[nH]c(=O)c1C)c1c(F)cccc1F` (stereo not drawn): the growth at 25 µM with A-375 [6] is 40%.
